Experiment [1] has as its target Leukotriene B4 receptor (Homo sapiens) (UniProt Q9NPC1+Q15722). In words: Inhibition of [3H]LTB4 binding to leukotriene B4 receptor of human peripheral neutrophils (PMN) at a concentration of 0.1 uM. It is filed as protein assay. In a few lines: (§1)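 Neutrophils isolated by Ficoll-Hypaque centrifugation, dextran 70 sedimentation and hypotonic lysis (≥90% neutrophils, ≥90% viable), 2 × 10^7 cells/mL in Hank's balanced salt solution with 0.1% ovalbumin. Compound in DMSO plus 2.65 nM [3H]LTB4 (stock), 10 min at 4 °C. Cells spun through dibutyl/dinonyl phthalate (7:2), pellet counted by scintillation. Triplicate incubations averaged. Reported as % inhibition of specific binding; nonspecific binding taken with >2000-fold excess unlabeled LTB4.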

For experiment [2], the target named is Leukotriene B4 receptor 1 (Homo sapiens) (UniProt Q15722). In words: Inhibition of binding of [3H]LTB4 to the leukotriene B4 receptor of human peripheral neutrophils (PMN) at a concentration of 10 uM. In a few lines:
as §1

Experiment [3] shares this target. In words: Inhibition of [3H]LTB4 binding to leukotriene B4 receptor from human peripheral neutrophils (PMN), at a concentration of 1 uM. In a few lines:
as §1

Sequence of Leukotriene B4 receptor 1 (Homo sapiens) (Q15722 whole entry): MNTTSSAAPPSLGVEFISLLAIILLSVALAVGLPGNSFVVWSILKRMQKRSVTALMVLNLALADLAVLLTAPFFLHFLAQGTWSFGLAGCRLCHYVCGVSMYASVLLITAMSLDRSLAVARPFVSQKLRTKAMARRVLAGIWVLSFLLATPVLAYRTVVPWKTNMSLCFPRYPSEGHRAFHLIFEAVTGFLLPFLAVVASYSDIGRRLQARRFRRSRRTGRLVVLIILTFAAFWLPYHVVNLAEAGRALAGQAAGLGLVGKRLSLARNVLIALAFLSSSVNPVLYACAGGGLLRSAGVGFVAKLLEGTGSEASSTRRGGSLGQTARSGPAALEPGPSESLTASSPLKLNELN
Sequence of Leukotriene B4 receptor (Homo sapiens) (Q15722 whole entry, looked up): as the sequence (Q15722 whole entry) above
Sequence of Leukotriene B4 receptor (Homo sapiens) (Q9NPC1 whole entry, looked up): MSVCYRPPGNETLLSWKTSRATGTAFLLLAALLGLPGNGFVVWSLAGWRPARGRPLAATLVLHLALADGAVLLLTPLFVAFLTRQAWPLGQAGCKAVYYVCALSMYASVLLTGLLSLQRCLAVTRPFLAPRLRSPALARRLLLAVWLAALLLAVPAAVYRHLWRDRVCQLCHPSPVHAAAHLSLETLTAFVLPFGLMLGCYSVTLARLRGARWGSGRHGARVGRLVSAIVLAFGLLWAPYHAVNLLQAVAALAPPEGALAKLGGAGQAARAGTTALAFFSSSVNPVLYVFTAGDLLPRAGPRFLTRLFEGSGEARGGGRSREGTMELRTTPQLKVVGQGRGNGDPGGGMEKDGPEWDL

Turning to `CCc1cc(C(C)=O)c(O)cc1OCCCCCCCC(C)(C)C#N`, the inhibition came out at 6% in experiment [1], 66% in experiment [2] and 29% in experiment [3].

For `CCc1cc(C(C)=O)c(O)cc1OCCCCCCC(C)(C)c1nnn[nH]1`, the inhibition in experiment [1] was found to be 13%; in experiment [3], 67%.

With `CCc1cc(C(C)=O)c(O)cc1OCCCCC(C)(C)C#N`, the inhibition in experiment [1] came to 5%; in experiment [2], 79%; in experiment [3], 30%.

As to `CCc1cc(C(C)=O)c(O)cc1OCCCCCC(C)(C)c1nnnn1C`, the inhibition in experiment [1] was determined as 14%; in experiment [2] it was 99%; in experiment [3], 59%.

Consider `CCc1cc(C(C)=O)c(O)cc1OCCCCCC(C)(C)c1nn[nH]n1`, for which the inhibition in experiment [1] came out at 56%; in experiment [2], 102%; in experiment [3], 93%.

Regarding `CCc1cc(C(C)=O)c(O)cc1OCc1ccc(C#N)cc1`, the inhibition in experiment [1] amounted to 0%; in experiment [2], 7%; in experiment [3], 11%.

For `CCc1cc(C(C)=O)c(O)cc1OCCCC(C)(C)C#N`, the inhibition in experiment [1] came out at 13%; in experiment [2], 85%; in experiment [3], 46%.

As to `CCc1cc(C(C)=O)c(O)cc1OCCCCCC(C)(C)C(=O)O`, the inhibition in experiment [1] was 20%; in experiment [2], 104%; in experiment [3], 73%.

With `CCc1cc(C(C)=O)c(O)cc1OCCCC(C)(C)C(=O)O`, the inhibition in experiment [1] was determined as 12%; in experiment [2] it was 89%; in experiment [3], 43%.

For `CCc1cc(C(C)=O)c(O)cc1OCCCC(C)(C)c1nnn[nH]1`, the results for the inhibition in experiment [1], in experiment [2] and in experiment [3] were 28%, 100% and 76%, respectively.

Turning to `CCc1cc(C(C)=O)c(O)cc1OCCCC(C)(C)C(N)=O`, the inhibition is 16% in experiment [1], 92% in experiment [2] and 51% in experiment [3].

Regarding `CCc1cc(C(C)=O)c(O)cc1OCCCCC(C)(C)c1nnn[nH]1`, the inhibition in experiment [1] was found to be 17%; in experiment [3], 66%.

Take `CCc1cc(C(C)=O)c(O)cc1OCCCCCCCC(C)(C)c1nnn[nH]1`: the inhibition in experiment [1] worked out at 49%; in experiment [3], 96%.

Regarding `CCc1cc(C(C)=O)c(O)cc1OCCCCCC(C)(C)c1nnn(C)n1`, the inhibition stood at 16% in experiment [1], 95% in experiment [2] and 66% in experiment [3].

Turning to `CCc1cc(C(C)=O)c(O)cc1OCCCCCC(C)(C)C#N`, the figures for the inhibition in experiment [1], in experiment [2] and in experiment [3] were 17%, 85% and 53%, respectively.

Take `CC(=O)c1cc(CO)c(OCCCCCCC#N)cc1O`: the figures for the inhibition in experiment [2] and in experiment [3] were 40% and 8%, respectively.

Consider `C=CCc1cc(C(C)=O)c(OC)cc1OCCCCC#N`, for which the inhibition stood at 13% in experiment [2] and 8% in experiment [3].

As for `CCCc1cc(C(C)=O)c(O)c(CCC)c1OCCCCC#N`, the inhibition in experiment [2] and in experiment [3] was 0% each time.

As for `C=CCc1cc(C(C)=O)c(O)cc1OCCCCCC#N`, the inhibition in experiment [2] was determined as 81%; in experiment [3], 41%.

Consider `CCc1cc(C(C)=O)c(O)cc1OCCCCCCC(C)(C)C#N`, for which the results for the inhibition in experiment [1], in experiment [2] and in experiment [3] were 11%, 65% and 30%, respectively.

As for `C=CCc1cc(C(C)=O)c(O)cc1OCc1ccccc1C#N`, the inhibition in experiment [2] came to 47%; in experiment [3], 6%.

As to `CCc1cc(C(C)=O)c(O)cc1OCCCCN1CCOCC1`, the values for the inhibition in experiment [2] and in experiment [3] were 32% and 9%, respectively.

`C=CCc1cc(C(C)=O)c(O)cc1OCc1ccc(CC#N)cc1`: the values for the inhibition in experiment [2] and in experiment [3] were 30% and 17%, respectively.

Consider `C=CCc1cc(C(C)=O)c(O)cc1OCc1cccc(C#N)c1`, for which the inhibition is 25% in experiment [1], 71% in experiment [2] and 58% in experiment [3].

With `C=CCc1cc(C(C)=O)c(O)cc1OCc1cccc(CC#N)c1`, the results for the inhibition in experiment [2] and in experiment [3] were 16% and 0%, respectively.

As to `CCc1cc(C(C)=O)c(O)cc1OCCCCCCS(C)(=O)=O`, the inhibition in experiment [2] worked out at 99%; in experiment [3] it was 62%.

On to `C=CCc1ccc(O)cc1OCCCCC#N`, for which the results for the inhibition in experiment [2] and in experiment [3] were 29% and 9%, respectively.

`C=CCc1cc(C(C)=O)c(O)cc1OCCCC#N`: the inhibition in experiment [2] stood at 47%; in experiment [3], 6%.

With `C=CCc1cc(C(C)=O)c(O)cc1OCCCCCC(=O)NO`, the inhibition in experiment [2] worked out at 85%; in experiment [3], 28%.

For `CCCc1c(OCCCCC#N)ccc(C(C)=O)c1O`, the inhibition in experiment [2] stood at 0%; in experiment [3], 9%.

`CCCc1cc(C(C)=O)ccc1OCCCCC#N`: the results for the inhibition in experiment [2] and in experiment [3] were 44% and 19%, respectively.

In the case of `CCc1cc(C(C)=O)c(O)cc1OCc1cccc(C#N)c1`, the results for the inhibition in experiment [1], in experiment [2] and in experiment [3] were 18%, 58% and 61%, respectively.

These data come from ChEMBL document CHEMBL1126041, “Leukotriene B4 receptor antagonists: the LY255283 series of hydroxyacetophenones” (J Med Chem, 1992).
